Test results as given in ChEMBL document CHEMBL1123191, “Allergenic alpha-methylene-gamma-butyrolactones. Study of the capacity of beta-acetoxy- and beta-hydroxy-alpha-methylene-gamma-butyrolactones to induce allergic contact dermatitis in guinea pigs” (1986).

Assays:
Cavia porcellus [1] = species: Cavia porcellus; assay: Compound was measured for open epicutaneous test on sensitized guinea pig after sensitization of compound (3-Methylene-1-oxa-spiro[4.5]decan-2-one) average skin reaction.; type: functional
Method in brief: (§1)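 Female Albino Himalayan spotted guinea pigs (300-500 g) sensitized by FCAT: hapten emulsified in Freund's complete adjuvant, 0.1 mL intradermal in shaved nuchal region, three injections on alternate days. After 2-week rest, 25 μL of 2% lactone in CH2Cl2 (others at same molar concentration) applied to 2-cm² area of shaved flank. Read at 24 h, scale 0-3.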

Cavia porcellus [2] = species: Cavia porcellus; assay: Compound was measured for open epicutaneous test on sensitized guinea pig after sensitization of compound (4-Hydroxy-3-methylene-1-oxa-spiro[4.5]decan-2-one). average skin reaction.; type: functional; method in brief: as §1
Cavia porcellus [3] = species: Cavia porcellus; assay: Compound was measured for open epicutaneous test on sensitized guinea pig after sensitization of compound (4-Hydroxy-3-methylene-dihydro-furan-2-one) average skin reaction; type: functional; method in brief: as §1
Cavia porcellus [4] = species: Cavia porcellus; assay: Compound was measured for open epicutaneous test on sensitized guinea pig after sensitization of compound (Acetic acid 3-methylene-2-oxo-1-oxa-spiro[4.5]dec-4-yl ester); type: functional; method in brief: as §1
Cavia porcellus [5] = species: Cavia porcellus; assay: Compound was measured for open epicutaneous test on sensitized guinea pig after sensitization of compound (Acetic acid 4-methylene-5-oxo-tetrahydro-furan-3-yl ester) average skin reaction; type: functional; method in brief: as §1
Cavia porcellus [6] = species: Cavia porcellus; assay: Compound was measured for open epicutaneous test on sensitized guinea pig after sensitization of compound (Acetic acid 4-methylene-5-oxo-tetrahydro-furan-3-yl ester); type: functional; method in brief: as §1
Cavia porcellus [7] = species: Cavia porcellus; assay: Compound was measured for open epicutaneous test on sensitized guinea pig after sensitization of compound itself; type: functional; method in brief: as §1
Cavia porcellus [8] = species: Cavia porcellus; assay: Compound was measured for open epicutaneous test on sensitized guinea pig after sensitization of compound (3-Methylene-1-oxa-spiro[4.5]decan-2-one); type: functional; method in brief: as §1
Cavia porcellus [9] = species: Cavia porcellus; assay: Compound was measured for open epicutaneous test on sensitized guinea pig after sensitization of compound (4-Hydroxy-3-methylene-1-oxa-spiro[4.5]decan-2-one); type: functional; method in brief: as §1
Cavia porcellus [10] = species: Cavia porcellus; assay: Compound was measured for open epicutaneous test on sensitized guinea pig after sensitization of compound (4-Hydroxy-3-methylene-dihydro-furan-2-one); type: functional; method in brief: as §1
Cavia porcellus [11] = species: Cavia porcellus; assay: Compound was measured for open epicutaneous test on sensitized guinea pig after sensitization of compound 1a

Row | SMILES | Average skin reaction (Cavia porcellus [1]) | Average skin reaction (Cavia porcellus [2]) | Average skin reaction (Cavia porcellus [3]) | Average skin reaction (Cavia porcellus [4]) | Sensitized animals (Cavia porcellus [4]) | Average skin reaction (Cavia porcellus [5]) | Sensitized animals (Cavia porcellus [6]) | Sensitized animals (Cavia porcellus [7]) | Sensitized animals (Cavia porcellus [8]) | Sensitized animals (Cavia porcellus [9]) | Sensitized animals (Cavia porcellus [10]) | Average skin reaction (Cavia porcellus [11])
1 | C=C1CCOC1=O [TULIPALINE A] | 0 | 0 | 1.1 | 0 | 0 | 1.1 | 6 | 6 | 0 | 0 | 6 | 2
2 | C=C1C(=O)OC[C@@H]1OC(C)=O | 0 | 0 | 0.3 | 0 | 0 | 0.8 | 6 | 6 | 0 | 0 | 4 | 0.4
3 | C=C1CC2(CCCCC2)OC1=O | 1.2 | 1.7 | 0 | 0.8 | 6 | 0 | 0 | 0 | 6 | 6 | 0 | 0
4 | C=C1C(=O)OC[C@@H]1O | – | – | – | – | 0 | – | 6 | 6 | 0 | 0 | 6 | –
5 | C=C1C(=O)OC2(CCCCC2)[C@@H]1OC(C)=O | 1.7 | 1.8 | 0 | 3 | 6 | 0 | 0 | 6 | 6 | 6 | 0 | 0
6 | C=C1C(=O)OC2(CCCCC2)[C@@H]1O | 0.4 | 0.7 | 0 | 0.5 | 6 | 0 | 0 | 0 | 6 | 6 | 0 | 0
